System: U2OS
Assay: Multiplex assay against U2OS
Assay type: toxicity, cell-based
Conditions: human
Outline: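 Cells stained live at seeding with Hoechst33342, BioTracker Green Microtubule Cytoskeleton Dye, MitoTracker Red and Annexin V Alexa Fluor 680 were imaged on a CQ1 microscope at 37°C and 5% CO2 after compound addition. Their classification by CellPathfinder machine-learning gating ran from Hoechst high-intensity objects versus normal cells, to healthy, pyknosed or fragmented nuclei among normal cells, to mitotic or apoptotic among pyknosed cells. Tubulin, mitochondrial-mass and membrane-permeability phenotypes are per cents of healthy-nucleus cells.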

[1] = 12 h, 1 µM, compound concentration 1 uM, replicate 1
[2] = 12 h, 1 µM, compound concentration 1 uM, replicate 2
[3] = 12 h, 10 µM, compound concentration 10 uM, replicate 1
[4] = 12 h, 10 µM, compound concentration 10 uM, replicate 2
[5] = 24 h, 1 µM, compound concentration 1 uM, replicate 1
[6] = 24 h, 1 µM, compound concentration 1 uM, replicate 2
[7] = 24 h, 10 µM, compound concentration 10 uM, replicate 1
[8] = 24 h, 10 µM, compound concentration 10 uM, replicate 2
[9] = 48 h, 1 µM, compound concentration 1 uM, replicate 1
[10] = 48 h, 1 µM, compound concentration 1 uM, replicate 2
[11] = 48 h, 10 µM, compound concentration 10 uM, replicate 1
[12] = 48 h, 10 µM, compound concentration 10 uM, replicate 2

`CN1CCC[C@@H]1CCO[C@](C)(c1ccccc1)c1ccc(Cl)cc1.O=C(O)/C=C/C(=O)O` [CLEMASTINE FUMARATE] was tested, and the “Population Apoptotic (%)” value [1] was 50%, the “Population Fragmented Nuclei (%)” value [1] was 12% and the “Population Healthy Nuclei (%)” value [1] was 72%. The “Population Hoechst High Intensity Objects (%)” value [1] was 11%, the “Population Membrane Permeable-Phenotype (%)” value [1] was 5% and the “Population Mitochondria Different-Phenotype (%)” value [1] was 18%. The “Population Mitotic Cells (%)” value [1] was 50%, the “Population Normal (%)” value [1] was 88% and the “Population Pyknosed Nuclei (%)” value [1] was 14%. The “Population Tubulin-Different-Phenotype (%)” value [1] was 12%, the “Total Cell Count” value [1] was 108 and the “Population Fragmented Nuclei (%)” value [2] was 15%. The “Population Healthy Nuclei (%)” value [2] was 76%, the “Population Hoechst High Intensity Objects (%)” value [2] was 1% and the “Population Membrane Permeable-Phenotype (%)” value [2] was 3%. For the same compound, the “Population Mitochondria Different-Phenotype (%)” value [2] was 6%, the “Population Normal (%)” value [2] was 98% and the “Population Pyknosed Nuclei (%)” value [2] was 7%. For the same compound, the “Population Tubulin-Different-Phenotype (%)” value [2] was 3%, the “Total Cell Count” value [2] was 78 and the “Population Apoptotic (%)” value [3] was 50%. For the same compound, the “Population Fragmented Nuclei (%)” value [3] was 24%, the “Population Hoechst High Intensity Objects (%)” value [3] was 18% and the “Population Membrane Permeable-Phenotype (%)” value [3] was 13%. For the same compound, the “Population Mitochondria Different-Phenotype (%)” value [3] was 97%, the “Population Mitotic Cells (%)” value [3] was 50% and the “Population Normal (%)” value [3] was 81%. The “Population Pyknosed Nuclei (%)” value [3] was 34%, the “Population Tubulin-Different-Phenotype (%)” value [3] was 83% and the “Total Cell Count” value [3] was 127. The “Population Apoptotic (%)” value [4] was 85%, the “Population Fragmented Nuclei (%)” value [4] was 19% and the “Population Healthy Nuclei (%)” value [4] was 41%. For the same compound, the “Population Hoechst High Intensity Objects (%)” value [4] was 21%, the “Population Membrane Permeable-Phenotype (%)” value [4] was 6% and the “Population Mitochondria Different-Phenotype (%)” value [4] was 86%. For the same compound, the “Population Mitotic Cells (%)” value [4] was 14%, the “Population Normal (%)” value [4] was 78% and the “Population Pyknosed Nuclei (%)” value [4] was 38%. For the same compound, the “Population Tubulin-Different-Phenotype (%)” value [4] was 40%, the “Total Cell Count” value [4] was 46 and the “Population Apoptotic (%)” value [5] was 55%. The “Population Fragmented Nuclei (%)” value [5] was 7%, the “Population Healthy Nuclei (%)” value [5] was 85% and the “Population Hoechst High Intensity Objects (%)” value [5] was 6%. For the same compound, the “Population Membrane Permeable-Phenotype (%)” value [5] was 5%, the “Population Mitochondria Different-Phenotype (%)” value [5] was 9% and the “Population Mitotic Cells (%)” value [5] was 44%. For the same compound, the “Population Normal (%)” value [5] was 93%, the “Population Pyknosed Nuclei (%)” value [5] was 7% and the “Population Tubulin-Different-Phenotype (%)” value [5] was 13%. For the same compound, the “Total Cell Count” value [5] was 135, the “Population Apoptotic (%)” value [6] was 18% and the “Population Fragmented Nuclei (%)” value [6] was 14%. The “Population Healthy Nuclei (%)” value [6] was 70%, the “Population Hoechst High Intensity Objects (%)” value [6] was 0% and the “Population Mitochondria Different-Phenotype (%)” value [6] was 13%. For the same compound, the “Population Mitotic Cells (%)” value [6] was 81%, the “Population Normal (%)” value [6] was 99% and the “Population Pyknosed Nuclei (%)” value [6] was 15%. For the same compound, the “Population Tubulin-Different-Phenotype (%)” value [6] was 6%, the “Total Cell Count” value [6] was 107 and the “Population Apoptotic (%)” value [7] was 64%. For the same compound, the “Population Fragmented Nuclei (%)” value [7] was 33%, the “Population Healthy Nuclei (%)” value [7] was 35% and the “Population Hoechst High Intensity Objects (%)” value [7] was 10%. For the same compound, the “Population Membrane Permeable-Phenotype (%)” value [7] was 21%, the “Population Mitochondria Different-Phenotype (%)” value [7] was 100% and the “Population Mitotic Cells (%)” value [7] was 35%. For the same compound, the “Population Normal (%)” value [7] was 90%, the “Population Pyknosed Nuclei (%)” value [7] was 31% and the “Population Tubulin-Different-Phenotype (%)” value [7] was 68%. The “Total Cell Count” value [7] was 120, the “Population Apoptotic (%)” value [8] was 76% and the “Population Fragmented Nuclei (%)” value [8] was 21%. For the same compound, the “Population Healthy Nuclei (%)” value [8] was 36%, the “Population Hoechst High Intensity Objects (%)” value [8] was 12% and the “Population Membrane Permeable-Phenotype (%)” value [8] was 26%. The “Population Mitochondria Different-Phenotype (%)” value [8] was 86%, the “Population Mitotic Cells (%)” value [8] was 23% and the “Population Normal (%)” value [8] was 87%. For the same compound, the “Population Pyknosed Nuclei (%)” value [8] was 41%, the “Population Tubulin-Different-Phenotype (%)” value [8] was 26% and the “Total Cell Count” value [8] was 47. For the same compound, the “Population Apoptotic (%)” value [9] was 38%, the “Population Hoechst High Intensity Objects (%)” value [9] was 3% and the “Population Membrane Permeable-Phenotype (%)” value [9] was 4%. For the same compound, the “Population Mitochondria Different-Phenotype (%)” value [9] was 11%, the “Population Mitotic Cells (%)” value [9] was 61% and the “Population Normal (%)” value [9] was 96%. For the same compound, the “Population Pyknosed Nuclei (%)” value [9] was 10%, the “Population Tubulin-Different-Phenotype (%)” value [9] was 6% and the “Total Cell Count” value [9] was 184. For the same compound, the “Population Apoptotic (%)” value [10] was 31%, the “Population Fragmented Nuclei (%)” value [10] was 5% and the “Population Healthy Nuclei (%)” value [10] was 84%. The “Population Hoechst High Intensity Objects (%)” value [10] was 1%, the “Population Membrane Permeable-Phenotype (%)” value [10] was 5% and the “Population Mitochondria Different-Phenotype (%)” value [10] was 13%. The “Population Mitotic Cells (%)” value [10] was 68%, the “Population Normal (%)” value [10] was 98% and the “Population Pyknosed Nuclei (%)” value [10] was 9%. For the same compound, the “Population Tubulin-Different-Phenotype (%)” value [10] was 15%, the “Total Cell Count” value [10] was 164 and the “Population Apoptotic (%)” value [11] was 83%. The “Population Fragmented Nuclei (%)” value [11] was 33%, the “Population Healthy Nuclei (%)” value [11] was 25% and the “Population Hoechst High Intensity Objects (%)” value [11] was 11%. For the same compound, the “Population Membrane Permeable-Phenotype (%)” value [11] was 3%, the “Population Mitochondria Different-Phenotype (%)” value [11] was 80% and the “Population Mitotic Cells (%)” value [11] was 16%. For the same compound, the “Population Normal (%)” value [11] was 88%, the “Population Pyknosed Nuclei (%)” value [11] was 41% and the “Population Tubulin-Different-Phenotype (%)” value [11] was 50%. For the same compound, the “Total Cell Count” value [11] was 117, the “Population Apoptotic (%)” value [12] was 54% and the “Population Fragmented Nuclei (%)” value [12] was 25%. The “Population Healthy Nuclei (%)” value [12] was 46%, the “Population Hoechst High Intensity Objects (%)” value [12] was 15% and the “Population Membrane Permeable-Phenotype (%)” value [12] was 44%. The “Population Mitochondria Different-Phenotype (%)” value [12] was 72%, the “Population Mitotic Cells (%)” value [12] was 45% and the “Population Normal (%)” value [12] was 84%. For the same compound, the “Population Pyknosed Nuclei (%)” value [12] was 28%, the “Population Tubulin-Different-Phenotype (%)” value [12] was 55% and the “Total Cell Count” value [12] was 46.
